Each structure is given as a SMILES string.

Assay [1] has as its system Plasmodium falciparum. The assay is described as follows: In vitro antimalarial activity against chloroquine-sensitive Plasmodium falciparum HB3. It is filed as functional, organism-based. An outline of the steps:
(§1)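 48-h [3H]hypoxanthine incorporation assay on P. falciparum cultured in human erythrocytes in RPMI 1640 with 25 mM HEPES, 32 mM NaHCO3 and 10% human serum, gassed 3% O2/4% CO2/93% N2. Assay at 2% parasitemia and 0.5% hematocrit, with DMSO stocks diluted in medium, run in triplicate. 0.5 μCi hypoxanthine added after 24 h at 37 °C, then 24 h more. IC50 interpolated from probit of log dose–response.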

The test system of assay [2] is Plasmodium falciparum. The assay is described as follows: In vitro antimalarial activity against chloroquine-resistant Plasmodium falciparum K1. It is filed as functional, organism-based. An outline of the steps:
as §1

The subject of assay [3] is Mus musculus. The assay is described as follows: In vivo antimalarial activity against Plasmodium berghei. In kind it is functional.
Assay [4] relates to Mus musculus. The assay is described as follows: In vivo antimalarial activity against Plasmodium yoelii when administered subcutaneously. In kind it is functional. The settings on record: sc.
For assay [5], the system named is Mus musculus. The assay is described as follows: In vivo antimalarial activity against Plasmodium berghei when administered perorally. It is filed as functional. The settings on record: po.
Assay [6] deals with Plasmodium yoelii. The assay is described as follows: In vivo antimalarial activity against Plasmodium yoelii when administered subcutaneously. The settings on record: Mus musculus, sc.
In assay [7] the test system is Plasmodium berghei. The assay is described as follows: In vivo antimalarial activity against Plasmodium berghei.

In general, IC50 refers to the concentration at which inhibition is half-maximal. For the molecule `C[C@H]1[C@H](Oc2ccccc2)O[C@@H]2OC3(C)CC[C@H]4[C@H](C)CC[C@@H]1[C@@]24OO3` (single isomer, unassigned), the IC50 in assay [1] stood at 2.61 nM; in assay [2], 2.97 nM.

By ED50 is commonly meant the dose that gives a 50% effect, or the effect in half of the subjects. A high value points to a need for a large dose. In turn, `C[C@H]1[C@@H](Oc2ccccc2)O[C@@H]2OC3(C)CC[C@H]4[C@H](C)CC[C@@H]1[C@@]24OO3` (single isomer, unassigned) showed an ED50 in assay [3] of 3.09 mg/kg. For the same molecule, the IC50 in assay [1] was 3.24 nM; in assay [2] it was 3.66 nM.

Regarding `Cc1ccc(O[C@H]2O[C@@H]3OC4(C)CC[C@H]5[C@H](C)CC[C@@H]([C@H]2C)[C@@]35OO4)cc1` (single isomer, unassigned), the IC50 worked out at 3.24 nM in assay [1] and 3.92 nM in assay [2].

As for `COc1ccc(O[C@@H]2O[C@@H]3OC4(C)CC[C@H]5[C@H](C)CC[C@@H]([C@H]2C)[C@@]35OO4)cc1` (single isomer, unassigned), the values for the IC50 in assay [1] and in assay [2] were 3.32 nM and 3.86 nM, respectively.

Consider `Cc1ccc(O[C@@H]2O[C@@H]3OC4(C)CC[C@H]5[C@H](C)CC[C@@H]([C@H]2C)[C@@]35OO4)cc1` (single isomer, unassigned), for which the IC50 worked out at 2.87 nM in assay [1] and 3.18 nM in assay [2].

Take `C[C@H]1[C@@H](Oc2ccc(C(F)(F)F)cc2)O[C@@H]2OC3(C)CC[C@H]4[C@H](C)CC[C@@H]1[C@@]24OO3` (single isomer, unassigned): the figures for the ED90 in assay [4] and in assay [5] were 3.1 mg/kg and 5.4 mg/kg, respectively. Moreover, the figures for the ED50 in assay [3], in assay [5] and in assay [6] were 2.12 mg/kg, 2.7 mg/kg and 2.2 mg/kg, respectively. Also, the half-inhibitory concentration (IC50) stood at 3.9 nM in assay [1] and 5.29 nM in assay [2].

As to `C[C@H]1[C@H](Oc2ccc(C(F)(F)F)cc2)O[C@@H]2OC3(C)CC[C@H]4[C@H](C)CC[C@@H]1[C@@]24OO3` (single isomer, unassigned), the IC50 in assay [1] worked out at 3.42 nM; in assay [2], 4.62 nM.

Regarding `C[C@H]1[C@H](Oc2ccc(F)cc2)O[C@@H]2OC3(C)CC[C@H]4[C@H](C)CC[C@@H]1[C@@]24OO3` (single isomer, unassigned), the IC50 is 4.04 nM in assay [1] and 5.7 nM in assay [2].

Molecule `COc1ccc(O[C@H]2O[C@@H]3OC4(C)CC[C@H]5[C@H](C)CC[C@@H]([C@H]2C)[C@@]35OO4)cc1` (single isomer, unassigned) came in with an IC50 in assay [2] of 4.58 nM.

Take `C[C@H]1[C@@H](Oc2ccc(F)cc2)O[C@@H]2OC3(C)CC[C@H]4[C@H](C)CC[C@@H]1[C@@]24OO3` (single isomer, unassigned): the 50% inhibitory concentration (IC50) in assay [1] came to 2.88 nM; in assay [2], 4.58 nM.

In assay [3], `CO[C@H]1O[C@@H]2O[C@@]3(C)CC[C@H]4[C@H](C)CC[C@@H]([C@H]1C)[C@@]24OO3` [ARTEMETHER] displayed an ED50 of 6.02 mg/kg. The IC50 in assay [1] worked out at 3.42 nM; in assay [2], 4.55 nM.

Take `C[C@@H]1CC[C@H]2[C@@H](C)C(=O)O[C@@H]3O[C@@]4(C)CC[C@@H]1[C@]32OO4` [ARTEMISININ]: the IC50 in assay [1] came to 9.67 nM; in assay [2], 11.2 nM.

Molecule `C[C@H]1[C@@H](O)O[C@@H]2O[C@@]3(C)CC[C@H]4[C@H](C)CC[C@@H]1[C@@]24OO3` [ARTENIMOL] gave an ED50 in assay [7] of 1.95 mg/kg.

Turning to `C[C@H]1[C@H](OC(=O)CCC(=O)[O-])O[C@@H]2O[C@@]3(C)CC[C@H]4[C@H](C)CC[C@@H]1[C@@]24OO3.[Na+]` [SODIUM ARESUNATE], the ED90 in assay [4] was 13.5 mg/kg; in assay [5], 13 mg/kg. For the same molecule, the ED50 in assay [5] was 4 mg/kg; in assay [6] it was 3.6 mg/kg.

These data come from ChEMBL document CHEMBL1134464, “Synthesis, antimalarial activity, biomimetic iron(II) chemistry, and in vivo metabolism of novel, potent C-10-phenoxy derivatives of dihydroartemisinin” (J Med Chem, 2001).
